These results are taken from PMC2714051 (European journal of medicinal chemistry, 2008).

The subject of one test is bovine brain tubulin. In words: [3H]colchicine binding to tubulin. The note with it: 1 μM drug; 1.0 μM tubulin, 5.0 μM [3H]colchicine, 10 min 37 °C.
The subject of test [1] is MCF-7 human breast cancer cells. Put plainly: MCF-7 cell growth, sulforhodamine B. It counts as cell-based.
Another test concerns SF-295 (glyoblastoma). In words: MTT cytotoxicity assay, SF-295. The following applies: Homo sapiens, SF-295, 72 h, read-out: Cytotoxic activity IC50. Format: cell-based. In outline:
(§1)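 Test compounds at 0.0009–5 µg/mL were incubated with the human tumour cells for 72 h. Growth was read by the cells' reduction of yellow MTT to blue formazan.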
In general terms: Tetrazolium dyes change colour on reduction, which living cells bring about.

The next test relates to HCT-8 (colon). Put plainly: MTT cytotoxicity assay, HCT-8. The note with it: Homo sapiens, HCT-8, 72 h, read-out: Cytotoxic activity IC50. Format: cell-based. In outline: as §1
Another test deals with HL-60 (leukemia). Put plainly: MTT cytotoxicity assay, HL-60. It counts as cell-based. The following applies: Homo sapiens, HL-60, 72 h, read-out: Cytotoxic activity IC50. In outline: as §1
The test system of the next test is MDA/MB-435 (breast). In words: MTT cytotoxicity assay, MDA/MB-435. It counts as cell-based. The note with it: Homo sapiens, MDA-MB-435, 72 h, read-out: Cytotoxic activity IC50. In outline: as §1

In brackets after ≈: the same amount, converted by molar mass.

On to `COc1ccc(/C=C\c2cc(OC)c(OC)c(OC)c2)cc1O` [CA4, combretastatin A-4, reference compound], for which the “Colchicine binding % inhibition ± SD” value with bovine brain tubulin is 85 ± 5%. Moreover, the IC50 (as a rule, the concentration that inhibits the measured activity by half) in test [1] (Homo sapiens, MCF7, 48 h, read-out: MCF-7 cell growth IC50 ± SD) came to 1.4 ± 0.1 nM.
As for `COc1ccc(Sc2cc(OC)c(OC)c(OC)c2)cc1` [compound 1, 1,2,3-trimethoxy-5-[(4-methoxyphenyl)thio]benzene], the half-inhibitory concentration (IC50) with SF-295 (glyoblastoma) was determined as 0.01 mg/L (≈ 0.0326 µM); with HCT-8 (colon), 0.01 mg/L (≈ 0.0326 µM); with HL-60 (leukemia) it was 0.001 mg/L (≈ 0.00326 µM); in the test on MDA/MB-435 (breast), 0.001 mg/L (≈ 0.00326 µM). The “Fold less active than CA4 as an inhibitor of MCF-7 cell growth” value in test [1] (in comparison with CA4) is reported as “about 10 fold”.
As for `COc1ccc([S+]([O-])c2cc(OC)c(OC)c(OC)c2)cc1` (stereo not drawn) [compound 2, 1,2,3-trimethoxy-5[(4-methoxyphenyl)sulfinyl]benzene], the 50% inhibitory concentration (IC50) in the test on SF-295 (glyoblastoma) was determined as 0.47 mg/L (≈ 1.46 µM); in the test on HCT-8 (colon) it was 0.15 mg/L (≈ 0.465 µM); in the test on HL-60 (leukemia), 0.11 mg/L (≈ 0.341 µM); in the test on MDA/MB-435 (breast), 0.09 mg/L (≈ 0.279 µM).
Turning to `COc1ccc(S(=O)(=O)c2cc(OC)c(OC)c(OC)c2)cc1` [compound 3, 1,2,3-trimethoxy-5[(4-methoxyphenyl)sulfonyl]benzene], the IC50 was 2.61 mg/L (≈ 7.71 µM) in the test with SF-295 (glyoblastoma), 3.95 mg/L (≈ 11.7 µM) in the test with HCT-8 (colon), 1.53 mg/L (≈ 4.52 µM) in the test with HL-60 (leukemia) and 0.75 mg/L (≈ 2.22 µM) with MDA/MB-435 (breast).
